Experimental data from the EternaBench riboswitch data.

Test system: MS2 coat protein
Test: apparent Kd, MS2 coat protein; higher = weaker binding; RNA-MaP array; FMN 200 µM where present
How it was run: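 Stalled E. coli RNA polymerase transcribed each design on Illumina sequencing-chip clusters. The clusters were titrated with SNAP-549-labelled MS2 coat protein, starting at 0.7 or 1.5 nM and doubling up to 3 µM, first without ligand and then with constant ligand, in 100 mM Tris-HCl pH 7.5, 80 mM KCl, 4 mM MgCl2, BSA, DTT, yeast tRNA and Tween-20. Green signal was normalised to red-channel RNA signal and to the control-cluster median Fmax. The apparent Kd is the median of filtered binding-curve fits made for each cluster.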

[1] = designed as: OFF switch for flavin mononucleotide, no ligand
[2] = ligand present: flavin mononucleotide, designed as: OFF switch for flavin mononucleotide
[3] = designed as: ON switch for flavin mononucleotide, no ligand
[4] = ligand present: flavin mononucleotide, designed as: ON switch for flavin mononucleotide

| Sequence | apparent Kd [1] | apparent Kd [2] | apparent Kd [3] | apparent Kd [4] |
| --- | --- | --- | --- | --- |
| CUAGACUGAUCAGGAUAUCAUCGCGUGGUGUAUCCCUGUGAUUACAUGAGGAUCACCCAUGUGCAUGAGAAGGGAUUACUAUGU | 54.7 nM | 30 nM | – | – |
| CUAGCUAUCGGAGGAUAUCCUCAGCGGAAACGCACAUGAGGAUCACCCAUGUAAAUAAAUAAUUUGGAGAAGGCCGAUAGCUAG | – | – | 294 nM | 19.2 nM |
| CUAGUAUAUCAGGAUAUGAUUUUAUAUAUUGGAUCAGAAGGGAUAACAUGAGGAUCACCCAUGUUGUGGAGUGA | 110 nM | 360 nM | – | – |
| CUAUAUAAUACCUCAUGUACAUGAGGAUCACCCAUGUUAACUUAGGAUAUAUUUAUAUUAAUAGAGUAGAAGGAAGUACUAUUU | 22.1 nM | 17.4 nM | – | – |
| CUAUGAACGAUAGGAUAUACUGAGGUUGAGUGGGUAGAAGGAUCGAUAGUGGAGAAGACAUGAGGAUCACCCAUGUUAUGGAUU | – | – | 552 nM | 170 nM |
| CUAUGUUAGCAGGAUAUGCCAUUAUUCUUUUUCGCAGAAGGGCUUACAUGAGGAUCACCCAUGUUACAUUUCUU | 15 nM | 36.5 nM | – | – |
| CUAUUGGCAGGAUAUGCUUUUUUUGACAUGAGGAUCACCCAUGUGAUGCAUUUUGGGUUUGCAGAAGGGCCUGAGU | 74.3 nM | 75.1 nM | – | – |
| CUCAAACAUGAGGAUCACCCAUGUGUUGUCAUGGGAGGAUAUCCCAGUUCGUUGUAGUCGGGAGAAGGCCUAUGUC | – | – | 67.4 nM | 28.6 nM |
| CUCAAACAUGAGGAUCACCCAUGUGUUGUCAUGGGAGGAUAUCUAAGUUCAUUGUAUUCAGGAGAAGGCCUAUGUC | – | – | 310 nM | 34.4 nM |
| CUCAUGUGAGGAUAUAGUACUUCUUCUAUUAUUAUUGAGUACUAGAAGGCACAUGAGGAUCACCCAUGUAGUAC | 16 nM | 16.3 nM | – | – |
| CUCAUGUGAGGAUAUCAGUAGUAAAAAAAAAAAAUUACUACUGAGAAGGCACAUGAGGAUCACCCAUGUGACUU | 34.8 nM | 30.6 nM | – | – |
| CUCAUGUUAGGAUAUGCGCUCGACCUAGUGGUCGAGCUCUAGCAGAAGGAACAUGAGGAUCACCCAUGUUUGCA | 63.3 nM | 19.6 nM | – | – |
| CUCCGGCGUGUAGGAUAUGGAUCCGAUUAGGAUCCAGAAGGACAUGAGGAUCACCCAUGUACAUGUAAACAGUCAUCACCGGAU | 8.57 nM | 37.2 nM | – | – |
| CUCCUACAUGAGGAUCACCCAUGUCAGGAUAUCUCAGUGGCACCUAAAUUCGCCACCCAGAGAAGGGACGUGCA | 13.9 nM | 16.6 nM | – | – |
| CUCGAGUCAAGGCUCGCGAGUACACAGGAUAUGAAAAGUCACAUGAGGAUCACCCAUGUCCAAAAUCAGAAGGGUGAGACUAAG | – | – | 764 nM | 222 nM |
| CUCGAGUUAGGAUAUCGAACGUAACAAGCGGAAACUCCCGCCGAGAAGGAACAUGAGGAUCACCCAUGUGAAAC | 14.9 nM | 18.3 nM | – | – |
| CUCGUGUAAGGAUAUGCGAGCCACGGAAAUAAAACGUGGAGGUAGAAGGUACAUGAGGAUCACCCAUGUAAAAC | 25.4 nM | 85.3 nM | – | – |
| CUCGUGUCAGGAUAUCGAUGGCACCUCCGGGCGCCCGAACGCGAGAAGGGACAUGAGGAUCACCCAUGUAAAAC | 66.8 nM | 113 nM | – | – |
| CUCGUGUGAGGAUAUUCGGGCGGGCUCGUUUGGGUUUGUUUGGAGAAGGUACAUGAGGAUCACCCAUGUGCUGG | 51 nM | 175 nM | – | – |
| CUCUUGUCAGGAUAUGCUGCUCGUCACGAAAGUGAUGAGUAGCAGAAGGGACAUGAGGAUCACCCAUGUAAAUA | 53.7 nM | 17.5 nM | – | – |
| CUGACCUGUGUCAGGAUAUCGUUUGCCAUUGUGACUGAGAAGGGACAUGAGGAUCACCCAUGUCGAGCGACGGG | 28.4 nM | 35.6 nM | – | – |

| Sequence | apparent Kd [1] | apparent Kd [2] | apparent Kd [3] | apparent Kd [4] |
| --- | --- | --- | --- | --- |
| CUGAGCAAUGUAGGAUAUCGACUGGAUAACAGUCGAGAAGGACAUGAGGAUCACCCAUGUAAAUGAGUGAAUAAUAAAGCUCAG | 1070 nM | 331 nM | – | – |
| CUGAGGAAGAGAGAGGAUAUCCAAAGGAAAACAUGAGGAUCACCCAUGUAAAAGGUAGGAAAUUGGGAGAAGGCUCAAGAGAGAG | – | – | 43.6 nM | 38.5 nM |
| CUGAGGUCAGGAUAUGCAUGGCGGGACUUGCGUCGUGGCGUGCAGAAGGGACAUGAGGAUCACCCAUGUGGAGU | 165 nM | 287 nM | – | – |
| CUGAUGUCAGGAUAUCGGUGGCUCACUUGUGUGUGCCAGACCGAGAAGGGACAUGAGGAUCACCCAUGUUUCUA | 21.1 nM | 93.4 nM | – | – |
| CUGAUGUUAGGAUAUCAGGCGCCCGCCACUAGCAAGGCGCAUGAGAAGGGACAUGAGGAUCACCCAUGUAGUAA | 28.1 nM | 50 nM | – | – |
| CUGCCGUAGGAGAAGGACGGCGGGUUAUUUUUGUACAUGAGGAUCACCCAUGUAGGAUAUCCUACGUCAGGCAACCUACUACAG | 7.26 nM | 10.2 nM | – | – |
| CUGCGCUAGGAGAAGGGCUAGAGUGUGAUAUAUUUGCCCGCGAGCACAUGAGGAUCACCCAUGUAGCAGGAUAUCCAAGCCGAU | 8.03 nM | 16.5 nM | – | – |
| CUGCGUCGUGUUAGGAUAUCCAGCGGUGCGCGCCAGGAGAAGGAACAUGAGGAUCACCCAUGUAAACCGAUGGC | 12.4 nM | 13.4 nM | – | – |
| CUGGAUAGAGGAUAUUGUGCUGCUGACAUGAGGAUCACCCAUGUAUGUUAACUCGGCCGUCGAGAAGGCUAACAGG | 24.7 nM | 15.3 nM | – | – |
| CUGGAUCACGCAGGAUAUUACAUGAGGAUCACCCAUGUCAGGACUGCAAUAUCGUCUCCUCGGUGUGAGAAGGGCGGAAUCAUU | 15 nM | 27 nM | – | – |
| CUGGUGUCAGGAUAUGCAUAGCAGUGACCGGAACCCGGUCAGCAGAAGGGACAUGAGGAUCACCCAUGUUAAUA | 24.2 nM | 57.7 nM | – | – |
| CUGGUGUGAGGAUAUCAAAGACCUCGGGAUAGUAGCGAGGAUGAGAAGGCACAUGAGGAUCACCCAUGUAACAA | 20.9 nM | 33.8 nM | – | – |
| CUGUACAUAGGAUAUAGUUGCUUUUACAUGAGGAUCACCCAUGUCACUCCUCUCUCUCUUCUAGAAGGAUGUUUCU | 72.4 nM | 53.8 nM | – | – |
| CUGUAGAGUUAGGAUAUCGGCGCGUGAGAAGUUUGAGAAGGGACCACAUGAGGAUCACCCAUGUGUCUUCACCU | 14.7 nM | 15.7 nM | – | – |
| CUGUAGAUAUCAGGAUAUCUAUUUCCUACAUGAGGAUCACCCAUGUAGAUGAUCACCCAUGUAAAGGAGAAGGGAUAUCUAUAG | – | – | 342 nM | 180 nM |
| CUGUAGAUAUCAGGAUAUCUAUUUCCUACAUGAGGAUCACCCAUGUAGGUGAUCAGCCAAGUAAAGGAGAAGGGAUAUCUAUAG | – | – | 38.5 nM | 11 nM |
| CUGUGAUGGAUCCAGAAUUACAACAUGAGGAUCACCCAUGUGCAGGAUAUCGGGUUGAUAGGCGCCGAGAAGGGUAUAGUCACG | 132 nM | 132 nM | – | – |
| CUGUGAUGGAUCCAGAAUUACAACAUGAGGAUCACCCAUGUGCAGGAUAUCGGGUUGAUAGGCGCCGAGAAGGGUAUGAUCACG | 164 nM | 140 nM | – | – |
| CUGUGUUGCGGGCAGGAUAUGUAUUGGAGUACAUGAGGAUCACCCAUGUGCGGGUGUUUCACCCGACAGAAGGGCCAAUCGCGAC | – | – | 128 nM | 24.5 nM |
| CUGUUACAUGAGGAUCACCCAUGUAAGGAUAUCUGCCACUAGAGGGUCACUUUGGGAUGGAGAAGGUACACGGG | 34.6 nM | 68.6 nM | – | – |
| CUGUUAUAGGUCCAUUUUUUCAACAUGAGGAUCACCCAUGUGCAGGAUAUCGUGAUAAUUUUCAUCGAGAAGGGCAUAGUCACG | 24.9 nM | 40.1 nM | – | – |
